ChEMBL document CHEMBL4665780, “Synthesis of flutamide-conjugates” (Bioorg Med Chem Lett, 2020)

Columns and labels:
PC-3 = test: Anticancer activity against human PC-3 cells assessed as inhibition of cell growth incubated for 48 hrs by MTT assay; format: functional, cell-based; conditions: PC-3, 48 h
Outline: (§1)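 MTT assay against a panel of human cancer lines (U-251 glioblastoma, PC-3 prostatic adenocarcinoma, K-562 chronic myelogenous leukemia, HCT-15 colorectal adenocarcinoma) and monkey kidney fibroblasts (COS-7). Cells were exposed to compounds for 48 h. IC50 (µM) came from MTT readings as the mean ± SD of two independent trials, each run in triplicate.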

HCT-15 = test: Anticancer activity against human HCT-15 cells assessed as inhibition of cell growth incubated for 48 hrs by MTT assay; format: functional, cell-based; conditions: HCT-15, 48 h; outline: as §1
U-251 = test: Anticancer activity against human U-251 cells assessed as inhibition of cell growth incubated for 48 hrs by MTT assay; format: functional, cell-based; conditions: U-251, 48 h; outline: as §1
K562 = test: Anticancer activity against human K562 cells assessed as inhibition of cell growth incubated for 48 hrs by MTT assay; format: functional, cell-based; conditions: K562, 48 h; outline: as §1
COS-7 = test: Anticancer activity against African green monkey COS7 cells assessed as inhibition of cell growth incubated for 48 hrs by MTT assay; format: cell-based; conditions: Chlorocebus aethiops, COS-7, 48 h; outline: as §1

Row | SMILES | IC50 (PC-3) [µM] | IC50 (HCT-15) [µM] | IC50 (U-251) [µM] | IC50 (K562) [µM] | IC50 (COS-7) [µM]
1 | CCCCCCCCCCCCOc1cc(OCCCCCCCCCCCC)cc(C(=O)NCCN)c1 | > 1000 | > 1000 | > 1000 | > 1000 | > 1000
2 | CCCCCCCCCCCCOc1cc(OCCCCCCCCCCCC)cc(C(=O)NCCN(CCC(=O)NCCNC(=O)CN(C(=O)C(C)C)c2ccc([N+](=O)[O-])c(C(F)(F)F)c2)CCC(=O)NCCNC(=O)CN(C(=O)C(C)C)c2ccc([N+](=O)[O-])c(C(F)(F)F)c2)c1 | 7.16 | 22.4 | 8.59 | 6.79 | > 1000
3 | COC(=O)CN(C(=O)C(C)C)c1ccc([N+](=O)[O-])c(C(F)(F)F)c1 | 19.1 | > 100 | 20.1 | 14.1 | 12.1
4 | CC(C)C(=O)Nc1ccc([N+](=O)[O-])c(C(F)(F)F)c1 [FLUTAMIDE] | 20.3 | > 100 | 22.1 | 29.2 | 51.5
5 | CCCCCCCCCCCCOc1cc(OCCCCCCCCCCCC)cc(C(=O)NCCNC(=O)CN(C(=O)C(C)C)c2ccc([N+](=O)[O-])c(C(F)(F)F)c2)c1 | 13.3 | 19.2 | 14.3 | 15.4 | > 1000
6 | CCCCCCCCCCCCOc1cc(OCCCCCCCCCCCC)cc(C(=O)NCCN(CCC(=O)OC)CCC(=O)OC)c1 | > 1000 | > 1000 | > 1000 | > 1000 | > 1000
7 | CC(C)C(=O)N(CC(=O)NCCN)c1ccc([N+](=O)[O-])c(C(F)(F)F)c1 | 20.1 | > 100 | 24.1 | 18 | 15.2
8 | CCCCCCCCCCCCOc1cc(OCCCCCCCCCCCC)cc(C(=O)OC)c1 | > 1000 | > 1000 | > 1000 | > 1000 | > 1000
